Results reported in ChEMBL document CHEMBL4513216, “Probing the Open Global Health Chemical Diversity Library for Multistage-Active Starting Points for Next-Generation Antimalarials” (ACS Infect Dis, 2020).

Test: Toxicity liver stage against HepG2, at 10uM
Type: cell-based
Set-up: test concentration 10 uM, cell line HepG2-A16-CD81EGFP
Details: human, HepG2-A16-CD81EGFP cells; read-out: INHIBITION
Outline: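 Uninfected HepG2-A16-CD81EGFP cells, 3 × 10^3 per well, 1536-well, plated on prespotted compound at 10 μM final, parasite-free screening media added to match infected plates; puromycin 10 μM positive, DMSO 0.5% negative; run in parallel with 48 h PbLuc assay at 37 °C, 5% CO2; viability by CellTiter-Glo luminescence, normalized to controls.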

SMILES | cytotoxicity at 10 µM [%]
COc1cccc(CC(=O)N2CCCC2c2nc(C)c(C)c(O)n2)c1 (stereo not given) | -36.9
CC1COCCN1C(=O)c1ccc(=O)n(Cc2ccccc2)n1 (stereo not given) | -1.19
COc1cc(-c2n[nH]c(CO)n2)cc(OC)c1OC | -4.91
O=c1cc(N2CCCC2)cnn1CC(F)F | 6.93
COc1ccc(-c2ncccc2C(=O)N2C[C@@H]3CC[C@H]2C3)cn1 | 6.42
Cc1cc(C)n(CC(C)NCCN2CCc3ccccc32)n1 (stereo not given) | -7.73
CCc1nc(C)c(CC(=O)N2CCC3(CC2)OCCCC3O)c(=O)[nH]1 (stereo not given) | 9.16
c1cncc(Cc2nnc3n2CCN(CC2CCOC2)CC3)c1 (stereo not given) | -2.11
CCOc1cccc(C(=O)N2CCC(c3n[nH]c(C4CC4)n3)CC2)c1 | -16.8
Cn1nccc1-c1nc2c(cc1C(=O)O)CCN(C(=O)C1CC1)CC2 | -143
Cc1cccc(CN2C[C@@H]3COC[C@]3(COc3ccc(C#N)cn3)C2)n1 | -21.2
Cc1noc(C)c1CN1CC[C@@H]2O[C@@H](COCC3CC3)CC[C@@H]21 | 6.46
CCc1ocnc1C(=O)N1CCOC(CCCC(C)C)C1 (stereo not given) | 4.29
Cc1ccc(CC2CCCN2CC(=O)NCc2cccnc2)cc1 (stereo not given) | -3.83
Cn1cc(S(=O)(=O)NCC2CCN(C(=O)c3ccoc3)CC2)cn1 | -3.82
COc1cccc2c1N(Cc1nc3c(cnn3C)c(=O)[nH]1)CCC2 | -4.15
Cc1cc(N2CCCC2)c(C#N)c(C)n1 | 10.4
O=C(c1ccc2c(c1)COC2)N1CCN(CCO)CC1 | -16.5
Cc1cc(CN2CCOCS2(=O)=O)ccc1F | -8.02
Cc1cc(CN2CC[C@@H]3[C@@H](CCC(=O)N3CCc3c[nH]cn3)C2)oc1C | -0.466
Cc1c(NC(=O)NC2CN3CCC2CC3)cccc1C(=O)N1CCCC1 (stereo not given) | 10.1
CC1CCC(n2cc3nc(N)[nH]cc-3c2=O)CC1 (stereo not given) | -0.0237

SMILES | cytotoxicity at 10 µM [%]
CC(C)(C)c1cc(NC(=O)CN2CCCCC2Cn2cncn2)on1 (stereo not given) | 0.0788
CCc1cc(=O)[nH]c(-c2ccc(NC(C)CN3CCOCC3)nc2)n1 (stereo not given) | -145
N[C@H]1CN(C(=O)c2cnc3cc(Cl)ccc3c2O)C[C@@H]1C1CC1 | -44.1
CC(C)NC1CCCc2nc(-c3ccccc3)ncc21 (stereo not given) | 16.1
Cc1cc(C)n(C2CCCN(C(=O)c3ccc(F)c(F)c3)C2)n1 (stereo not given) | -4.91
O=C(CCO)N1C[C@H]2CN(c3ccccc3)C(=O)[C@H]2C1 | 1.35
Nc1nccc(N2CCNC(C(=O)NCc3ccccn3)C2)n1 (stereo not given) | -48.5
Cc1nccn1CCCC(=O)N1CCC(N(C)c2cccnn2)CC1 | -13.4
CC1(C)CN=C(N2CCN(CC3CCCO3)CC2)S1 (stereo not given) | -8.41
CC(C)c1nn(C)c(N(C)C)c1CNCc1cccc2c1OCO2 | -4.66
CN(Cc1cc(C(C)(C)C)n[nH]1)C(=O)c1ccc2nccn2c1 | -7.01
Cn1ccnc1CN1CCCN(C(=O)c2ccc3[nH]cnc3c2)CC1 | -0.565
CC(C(=O)N(C)Cc1noc(C2CCC2)n1)N1CCc2ccccc2C1 (stereo not given) | -79.1
COc1ccccc1OCc1cc(C(=O)N2CCS(=O)(=O)CC2)n[nH]1 | -2.93
CCc1nc(N2CCCN(c3ncccn3)CC2)c2cnn(C)c2n1 | 2.22
CC1(NC(=O)Cc2csc(NC(=O)c3ccccc3)n2)CCS(=O)(=O)C1 (stereo not given) | 0.271
CCOc1cccc(COC(=O)c2cscn2)n1 | -0.262
Cn1cccc1C(=O)N1CCC2(CCCN2S(C)(=O)=O)CC1 | 5.13
COC(=O)c1ncccc1N1CCCCC1 | -8.77
Cc1nc(CC2CCCN(Cc3nc(N)c4ccccc4n3)C2)no1 (stereo not given) | -41.3
COc1ccccc1S(=O)(=O)N1CCC2(CC1)[C@H](O)C[C@@H]2O | 9.12
O=C(c1ccc(Br)s1)N1CCN(Cc2ccc(OC(F)(F)F)cc2)CC1 | 23.1

SMILES | cytotoxicity at 10 µM [%]
CNC(=O)c1ccc(Cn2ccnc2S(C)(=O)=O)cc1 | -3.83
CN(C)C(=O)CNC(=O)c1ccn(-c2ccc3ccccn23)n1 | 0.74
CC(C)Nc1ncnc2c1CCN(C(=O)Cc1cccs1)CC2 | -80.9
Cc1ccccc1C(C)(C)CNC(=O)CN(C)c1cnccn1 | -2.21
CSc1ccc(C(=O)N2C[C@@H]3CC[C@H]2CN(Cc2ccccc2)C3)cc1 | -5.49
CC(C)CNC(=O)c1ccc2nnc(C3CCN(S(C)(=O)=O)C3)n2c1 (stereo not given) | 5.09
COC(=O)c1ccc(C(=O)NCc2nn(C)c3c2COCC3)cc1 | 7.91
CN(C)c1nccc(N(C)C2CCOCC2)n1 | 3.13
CN(Cc1noc(C2CC2)n1)C1CCN(Cc2ccccc2C#N)C1 (stereo not given) | -7.8
OCC1(Cc2ccc(Cl)cc2)CCN(Cc2cccnc2)CC1 | -45.6
Cc1nc(C)n(CC2CN(Cc3cccc(OC(C)C)c3)CCO2)n1 (stereo not given) | -5.44
COCCOCCNC(=O)c1ccc(N2CCC(C)=N2)cc1 | 7.42
Cc1cc(C)n(CCC2CC(=O)Nc3cc(O)c(C)cc32)n1 (stereo not given) | -1.74
COCCOCC(=O)N1CCCC(c2ncc[nH]2)C1 (stereo not given) | -4.59
CNC(=O)NC(C)c1nc(-c2ccc(Br)cc2)no1 (stereo not given) | 7.71
COC1COC2(CCN(C(=O)c3ccc4ccccc4c3)CC2)C1 (stereo not given) | -98.4
O=C(c1ccc(Cl)cc1)N1CCC(N2CCCOC2=O)CC1 | 11.1
Cc1cc2nc(C(C)C)cc(NCCc3cccn3C)n2n1 | 0.407
Cc1cc(C(=O)N2CCCC(c3nc(C)no3)C2)on1 (stereo not given) | 6.93
Cc1cccc2[nH]c(C3CCN(C(=O)c4ccnn4C)CC3)nc12 | -21.6
Cc1ccc(C(=O)NCCCS(C)(=O)=O)c(=O)[nH]1 | -7.6
O=C(NCc1ccccc1F)C1=NOC2(CCNC2)C1 (stereo not given) | 3.23

SMILES | cytotoxicity at 10 µM [%]
Cc1ccn(CCC(=O)N2CCCC(Cc3cccnc3)C2)n1 (stereo not given) | -4.47
O=C(NCCCN1CCOCC1)c1cc(-c2ccccc2)[nH]n1 | -161
Cc1cccc(CCC(=O)Nc2ccnn2C2CCS(=O)(=O)C2)c1 (stereo not given) | 0.499
COc1ccc(Cl)cc1S(=O)(=O)N(C)CC(N)=O | 7.82
CN1Cc2ccccc2NC(=O)C12CCNC2 (stereo not given) | 6.75
O=C(c1ccco1)N1C[C@H]2CCCN(Cc3ccoc3)[C@H]2C1 | 0.276
Cc1nc(C)n(CC2CN(CCOc3ccccc3C#N)CCO2)n1 (stereo not given) | -7.45
Cc1nc(CN2CCCN(C(=O)c3ccccn3)CC2)oc1C | 0.289
NC(=O)c1cnn2c1NCC(CNCC1(c3ccccc3)CCC1)C2 (stereo not given) | -7.73
NC(=O)CN(CC1CCOC1)C1CC1 (stereo not given) | -14
CN(C)CCN(C)C1CCN(C(C(=O)O)c2ccc(F)c(Cl)c2)CC1 (stereo not given) | 2.95
CCn1c(C)nnc1SCCNc1cc(COC)ncn1 | 6.35
Cc1cnc(C(=O)N2CCC3(CC2)CN(c2ccccn2)CCO3)cn1 | -80.2
CCCn1cc(NC(=O)Nc2ccc(F)c(C(=O)NC)c2)cn1 | 6.98
CCCC(=O)N1CCCCC1c1nccc(C)n1 (stereo not given) | -21
CC(C)CN1CCCn2nc(CNC(=O)NC(C)(C)C)cc2C1 | -4.54
CC(NC(=O)N1CCCN(CC(F)F)CC1)c1ccco1 (stereo not given) | -6.03
CC(=O)N1[C@H](Cn2cncn2)C[C@@H]2CN(c3ncc(F)cn3)CC[C@@H]21 | -5.09
CC(C)CN1C[C@H]2CCN(C(=O)NC3CCCC3)CC[C@H]2S1(=O)=O | 7.31
O=C(c1cc2cccc(F)c2[nH]1)N1C[C@@H](O)[C@H](N2CCCC2)C1 | 0.152
Cc1noc([C@@H]2CCO[C@@H]3CCN(Cc4ccc(C)s4)C[C@@H]32)n1 | -77.6
CC1(C)CNC(=O)c2nc(CCCN3CCCC3)[nH]c2C1 | -12.4

SMILES | cytotoxicity at 10 µM [%]
Cc1ccc(NC(=O)N2CCC(NC(=O)c3ccc(C)o3)CC2)cc1 | 0.385
CCc1ccc(NC(=O)C(C)N2CCN(Cc3ncc[nH]3)CC2)cc1 (stereo not given) | -7.83
O=C(Nc1ccccc1OCCc1ccccn1)N1CC[C@@H](O)C1 | 4.4
F[C@@H]1CN(Cc2ccccc2)C[C@@H]1OCc1nc2cnccc2[nH]1 | -0.966
CCNC(=O)[C@@H]1C[C@@H](N)CN1C(=O)CCc1ccc(C)c(C)c1 | 2.72
O=C(O)Cn1nc(-c2ccccc2F)ccc1=O | 2.87
CCCc1nc(CNc2nc(C)nc3oc(C)nc23)cs1 | -39.6
CCS(=O)(=O)N1Cc2ccnn2CC(c2nc(C)no2)C1 (stereo not given) | 6.86
CCN1C[C@@H]2CN(Cc3cccs3)C[C@@H]2C1=O | -3.19
c1cc(-c2noc(-c3cc(C4CC4)[nH]n3)n2)cc(N2CCCCC2)n1 | 3.05
CCOCC(=O)NCCC(O)c1ccoc1 (stereo not given) | -4.59
CCc1nc(C(=O)N(CC)CC(=O)N(C)C)nn1-c1ccccc1Cl | 5.25
O=C(c1cccc(-c2ccc(F)cc2)c1)N1CCCC(O)(CO)CC1 (stereo not given) | -4.77
COc1ccc(CNCc2c(C(C)C)nn(C)c2N(C)C)cn1 | -3.92
NC(=O)c1cc(C2CCCN(C(=O)CCc3cscn3)C2)n[nH]1 (stereo not given) | -7.59
COc1cc2ccn(CCS(C)(=O)=O)c(=O)c2cc1F | 18.5
CCc1c(C(=O)N2CCN(c3ncccn3)CC2)cnn1C(C)(C)C | -1.91
O=C(c1cscn1)N1CCC2(CCN(S(=O)(=O)c3ccccc3)C2)C1 (stereo not given) | 11
COCCn1cc2c(n1)C(CNCc1ccsc1)OCC2 (stereo not given) | 3.89
Cc1cccc2[nH]c(C3CCCN(Cc4ccc(CO)o4)C3)nc12 (stereo not given) | 9.83
CN(CC(F)F)C(=O)c1cn(-c2ccc(Br)cc2)cn1 | 1.73
O=C(Nc1cccc(CNCc2cccs2)c1)C1CC1 | -8.3
